From ChEMBL document CHEMBL3612047, “Synthesis, antiproliferative activity and possible mechanism of action of novel 2-acetamidobenzamides bearing the 2-phenoxy functionality” (Bioorg Med Chem, 2015)
Activity calls are given as the source filed them. The calls are words filed in the database; no cut-off is given here.

What was measured:
NCI-H460 = experiment: Growth inhibition of human NCI-H460 cells by NCI standard protocol based method; assay type: functional
Method in brief: (§1)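 NCI full 60-cell-line panel, 5-dose assay to the NCI standard protocol. GI₅₀ is the molar concentration inhibiting 50% net cell growth. Mean graph midpoint is averaged over all lines; where the effect is not reached, the highest tested concentration is used.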

K562 [1] = experiment: Growth inhibition of human K562 cells incubated for 24 hrs by trypan blue dye exclusion assay; assay type: functional, cell-based; settings: K562, 24 h
Method in brief: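 K562 cells, about 2 × 10⁵ cells/mL, precultured 24 h, then exposed 24 h to a range of compound concentrations. Viable cells counted by hemocytometer with trypan blue exclusion to derive IC₅₀.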

SNB-19 = experiment: Growth inhibition of human SNB19 cells by NCI standard protocol based method; assay type: functional
Method in brief: (§2)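 NCI 60-cell-line screen, standard NCI protocol. Single high dose of 10⁻⁵ M first, then a 5-dose assay across the full panel. Reported as GI₅₀, TGI and LC₅₀, the molar concentrations giving 50% net growth inhibition, total growth inhibition and 50% net cell death. Where an effect was not reached, the highest tested concentration was used.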

A498 = experiment: Growth inhibition of human A498 cells by NCI standard protocol based method; assay type: functional; method in brief: as §1
M14 = experiment: Growth inhibition of human M14 cells by NCI standard protocol based method; assay type: functional; method in brief: as §1
Tubulin (Homo sapiens) = Tubulin (Homo sapiens) (UniProt P68371+Q9H4B7+P0DPH7+P68366+Q13509+Q71U36+P04350+Q3ZCM7+P07437+P68363+Q9BQE3+Q6PEY2+Q13885+Q9BVA1+Q9BUF5); experiment: Inhibition of tubulin (unknown origin) assembly; assay type: protein-complex assay
HCT-116 = experiment: Growth inhibition of human HCT116 cells by NCI standard protocol based method; assay type: functional; method in brief: as §1
NCI-H322M = experiment: Growth inhibition of human NCI-H322M cells by NCI standard protocol based method; assay type: functional; method in brief: as §1
NCI/ADR-RES = experiment: Growth inhibition of human NCI/ADR-RES cells by NCI standard protocol based method; assay type: functional; method in brief: as §1
NCI-H23 = experiment: Growth inhibition of human NCI-H23 cells by NCI standard protocol based method; assay type: functional; method in brief: as §1
[2] = Cytotoxicity against human HuDe cells incubated for 72 hrs by MTT assay; assay type: cell-based
Method in brief: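 HuDe primary culture from human epidermis, seeded at 2 × 10⁴ cells/mL. Test drugs at different concentrations, or 0.1% DMSO, added 24 h after seeding, with 72 h exposure. MTT (5 mg/mL in PBS) then applied for 3 h at 37 °C. Formazan solubilized with isopropanol/triton X-100/HCl and read at 570 nm with 690 nm blank.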

K562 [3] = experiment: Selectivity index, ratio of IC50 for human HuDe cells to IC50 human K562 cells
Method in brief: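 Index taken as the ratio of HuDe to K562 IC₅₀. For K562: about 2 × 10⁵ cells/mL, compounds added at graded concentrations, viable count by trypan blue exclusion with a hemocytometer after 24 h. For HuDe primary epidermal cells: 2 × 10⁴ cells/mL, drugs or 0.1% DMSO added 24 h after seeding, MTT read at 570 nm (690 nm blank) after 72 h.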

[4] = Growth inhibition of human RXF393 cells by NCI standard protocol based method; assay type: functional; settings: RXF 393; method in brief: as §1
SK-MEL-2 = experiment: Growth inhibition of human SK-MEL-2 cells by NCI standard protocol based method; assay type: functional; method in brief: as §1
[5] = Growth inhibition of human SF539 cells by NCI standard protocol based method; assay type: functional; settings: SF-539; method in brief: as §1
NCI-H522 = experiment: Growth inhibition of human NCI-H522 cells by NCI standard protocol based method; assay type: functional; method in brief: as §1
MDA-MB-435 = experiment: Growth inhibition of human MDA-MB-435 cells by NCI standard protocol based method; assay type: functional; method in brief: as §1
[6] = Growth inhibition of human NCI60 cells assessed as cell growth level at 10 uM by NCI standard protocol based method; assay type: functional; parameters: scale not given: the % may be the effect or the level left
Method in brief: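 NCI 60-cell-line screen (leukemia, lung, colon, melanoma, renal, ovarian, brain, breast, prostate) run to the NCI standard protocol. Single high dose of 10⁻⁵ M, read as growth percent. Mean graph midpoint is the arithmetic mean over all lines tested.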

SN12C = experiment: Growth inhibition of human SN12C cells by NCI standard protocol based method; assay type: functional; method in brief: as §2
ACHN = experiment: Growth inhibition of human ACHN cells by NCI standard protocol based method; assay type: functional; method in brief: as §1
T47D = experiment: Growth inhibition of human T47D cells by NCI standard protocol based method; assay type: functional; method in brief: as §2
HCT-15 = experiment: Growth inhibition of human HCT15 cells by NCI standard protocol based method; assay type: functional; method in brief: as §1
[7] = Growth inhibition of human SF295 cells by NCI standard protocol based method; assay type: functional; settings: SF-295; method in brief: as §1
SK-MEL-5 = experiment: Growth inhibition of human SK-MEL-5 cells by NCI standard protocol based method; assay type: functional; method in brief: as §1
OVCAR-5 = experiment: Growth inhibition of human OVCAR5 cells by NCI standard protocol based method; assay type: functional; method in brief: as §1
SNB-75 = experiment: Growth inhibition of human SNB75 cells by NCI standard protocol based method; assay type: functional; method in brief: as §2
SW-620 = experiment: Growth inhibition of human SW620 cells by NCI standard protocol based method; assay type: functional; method in brief: as §2
U-251 = experiment: Growth inhibition of human U251 cells by NCI standard protocol based method; assay type: functional; method in brief: as §2
SK-OV-3 = experiment: Growth inhibition of human SKOV3 cells by NCI standard protocol based method; assay type: functional; method in brief: as §2
MDA-MB-231 = experiment: Growth inhibition of human MDA-MB-231 cells by NCI standard protocol based method; assay type: functional; method in brief: as §1
PC-3 = experiment: Growth inhibition of human PC3 cells by NCI standard protocol based method; assay type: functional; method in brief: as §1
[8] = Growth inhibition of human MOLT4 cells by NCI standard protocol based method; assay type: functional; settings: MOLT-4; method in brief: as §1
KM12 = experiment: Growth inhibition of human KM12 cells by NCI standard protocol based method; assay type: functional; method in brief: as §1
MCF7 = experiment: Growth inhibition of human MCF7 cells by NCI standard protocol based method; assay type: functional; method in brief: as §1
OVCAR-3 = experiment: Growth inhibition of human OVCAR3 cells by NCI standard protocol based method; assay type: functional; method in brief: as §1
A549 = experiment: Growth inhibition of human A549/ATCC cells by NCI standard protocol based method; assay type: functional; method in brief: as §1
SK-MEL-28 = experiment: Growth inhibition of human SK-MEL-28 cells by NCI standard protocol based method; assay type: functional; method in brief: as §1
K562 [9] = experiment: Growth inhibition of human K562 cells at 10 uM incubated for 24 hrs by trypan blue dye exclusion assay; assay type: functional; settings: K562, 24 h, read-out: GI
Method in brief: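 K562 cells in medium with 5% FBS at 37 °C, 5% CO₂. About 2 × 10⁵ cells/mL cultured 24 h, then compound added at 10 μM. After 24 h exposure, cells counted by hemocytometer and viability scored by trypan blue exclusion, reported as percent growth inhibition.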

[10] = Growth inhibition of human Hs578T cells by NCI standard protocol based method; assay type: functional; settings: Hs-578T; method in brief: as §1
[11] = Growth inhibition of human COLO205 cells by NCI standard protocol based method; assay type: functional; settings: COLO 205; method in brief: as §1

NC(=O)c1cc(Cl)ccc1NC(=O)COc1ccccc1
GI50 (NCI-H460): 3 µM | IC50 (K562 [1]): 1.3 µM | GI50 (SNB-19): 11.7 µM | GI50 (A498): 1.41 µM | GI50 (M14): 2.21 µM | inhibition (Tubulin (Homo sapiens)): inactive | GI50 (HCT-116): 2.72 µM | GI50 (NCI-H322M): 7.09 µM | GI50 (NCI/ADR-RES): 1.43 µM | GI50 (NCI-H23): 5.9 µM | IC50 [2]: 808 µM | Ratio IC50 (K562 [3]): 621.38 | GI50 [4]: 3.93 µM | GI50 (SK-MEL-2): 5.08 µM | GI50 [5]: 1.8 µM | GI50 (NCI-H522): 3.78 µM | GI50 (MDA-MB-435): 0.356 µM | Activity [6]: 46.4% | GI50 (SN12C): 17 µM | GI50 (ACHN): 10.7 µM | GI50 (T47D): 6.87 µM | GI50 (HCT-15): 1.57 µM | GI50 [7]: 1.96 µM | GI50 (SK-MEL-5): 7.45 µM | GI50 (OVCAR-5): 3.86 µM | GI50 (SNB-75): 1.81 µM | GI50 (SW-620): 2.58 µM | GI50 (U-251): 2.34 µM | GI50 (SK-OV-3): 8.15 µM | GI50 (MDA-MB-231): 9.01 µM | GI50 (PC-3): 3.22 µM | GI50 [8]: 8.14 µM | GI50 (KM12): 2.13 µM | GI50 (MCF7): 1.81 µM | GI50 (OVCAR-3): 2.3 µM | GI50 (A549): 7.06 µM | GI50 (SK-MEL-28): 6.25 µM | inhibition of growth at 10 µM (K562 [9]): 87% | GI50 [10]: 4.65 µM | GI50 [11]: 2.51 µM
